{"source": "paper PMC10951545", "about": "(Heliyon, 2024)", "key": {"[1]": {"system": "ventilator-associated pneumonia caused by multidrug-resistant bacteria", "experiment": "Evaluation of clinical efficacy", "type": "in vivo, patients", "settings": "control group (polymyxin B alone), n = 28"}, "[2]": {"experiment": "Complications", "type": "in vivo", "settings": "number of patients (%)", "how_it_was_run": "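ICU patients with severe pulmonary infection were given IV polymyxin B sulfate as an approx. 1 h drip (loading 15,000 U/Kg, then 20,000 U/Kg/d in two doses), either alone or with CVVH (35 ml/kg/h, blood flow 200 ml/min). The incidence of skin pigmentation, nephrotoxicity and 28-day mortality was recorded per group, and the groups were compared.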"}, "[3]": {"settings": "control group (polymyxin B alone), n = 28"}, "[4]": {"settings": "observation group (polymyxin B + CRRT), n = 7"}}, "note": "Where a SMILES comes first, the peptide text is derived from it. Bridges are numbered along the chain shown (N, C = ends). [ ]: non-standard residue; d: D form. The star is where a group is joined. X1 = CC[C@H](C)CCCCC(=O)*; Dab = NCC[C@H](N)C(=O)O", "data": [{"smiles": "CC[C@H](C)CCCCC(=O)N[C@@H](CCN)C(=O)N[C@H](C(=O)N[C@@H](CCN)C(=O)N[C@H]1CCNC(=O)[C@H]([C@@H](C)O)NC(=O)[C@H](CCN)NC(=O)[C@H](CCN)NC(=O)[C@H](CC(C)C)NC(=O)[C@@H](Cc2ccccc2)NC(=O)[C@H](CCN)NC1=O)[C@@H](C)O", "note": "[polymyxin B] (X1-[Dab]T[Dab][Dab][Dab][dF]L[Dab][Dab]T; lactam 4-C)", "values": [{"measurement": "response rate", "setting": "[1]", "result": 50.00, "unit": "%"}, {"measurement": "28-day mortality", "setting": "[2]; [3]", "result": "8 (28.57)"}, {"measurement": "Nephrotoxicity", "setting": "[2]; [3]", "result": "6 (21.43)"}, {"measurement": "Skin pigmentation", "setting": "[2]; [3]", "result": "3 (10.71)"}, {"measurement": "28-day mortality", "setting": "[2]; [4]", "result": "4 (57.14)"}, {"measurement": "Nephrotoxicity", "setting": "[2]; [4]", "result": "1 (14.29)"}, {"measurement": "Skin pigmentation", "setting": "[2]; [4]", "result": "2 (28.57)"}]}]}
